Experimental data published in ChEMBL document CHEMBL3779826, “Converting maslinic acid into an effective inhibitor of acylcholinesterases” (Eur J Med Chem, 2015).

How the values were obtained:
Candida antarctica [1] = assay: Inhibition of Candida antarctica lipase at 5 uM using 4-NA as substrate preincubated for 20 mins before the addition of substrate
Outline: (§1)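 Candida antarctica lipase in 50 mM Tris-HCl pH 8.0 was preincubated with compound at 37 °C for 20 min. Reaction started with 4-NA ([…] as added). Absorbance at 415 nm was read kinetically at 37 °C for 10 min at 1-min intervals. Relative inhibition was taken as the ratio of linear-range slopes, compound over blank.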

Cholinesterase = Cholinesterase (Equus caballus, UniProt P81908); assay: Inhibition of equine serum BChE using butyrylthiocholine iodide as substrate preincubated for 20mins before the addition of substrate by Ellman's method; details: for Ki: read-out: Ki
Acetylcholinesterase = Acetylcholinesterase (Electrophorus electricus, UniProt O42275); assay: Inhibition of Electrophorus electricus AChE using acetylthiocholine iodide as substrate preincubated for 20mins before the addition of substrate by Ellman's method; details: for Ki: read-out: Ki
[2] = target: Acetylcholinesterase (Electrophorus electricus) (UniProt O42275); assay: Inhibition of Electrophorus electricus AChE at 5 uM using acetylthiocholine iodide as substrate preincubated for 20mins before the addition of substrate by Ellman's method
Outline: (§2)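 Ellman assay: enzyme in Tris-HCl pH 8.0 with NaN3, plus DTNB (3 mM stock with NaCl and MgCl2), was preincubated with compound at 30 °C for 20 min. Thiocholine substrate was then added and absorbance at 415 nm recorded at 30 °C for 30 min at 1-min intervals, in triplicate. Residual DMSO below 0.5%.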

[3] = target: Cholinesterase (Equus caballus) (UniProt P81908); assay: Inhibition of equine serum BChE at 5 uM using butyrylthiocholine iodide as substrate preincubated for 20mins before the addition of substrate by Ellman's method; outline: as §2
[4] = target: Carbonic anhydrase 2 (Bos taurus) (UniProt P00921); assay: Inhibition of bovine erythrocte carbonic anhydrase 2 at 5 uM
[5] = target: Cholinesterase (Equus caballus) (UniProt P81908); assay: Inhibition of equine serum BChE at 10 uM using butyrylthiocholine iodide as substrate preincubated for 20mins before the addition of substrate by Ellman's method; outline: as §2
[6] = target: Carbonic anhydrase 2 (Bos taurus) (UniProt P00921); assay: Inhibition of bovine erythrocte carbonic anhydrase 2 at 10 uM
[7] = target: Acetylcholinesterase (Electrophorus electricus) (UniProt O42275); details: 10 uM
Candida antarctica [8] = assay: Inhibition of Candida antarctica lipase at 10 uM using 4-NA as substrate preincubated for 20 mins before the addition of substrate; outline: as §1
[9] = target: Acetylcholinesterase (Electrophorus electricus) (UniProt O42275); assay: Mixed type inhibition of Electrophorus electricus AChE by Lineweaver-Burk plot analysis
Outline: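 Ellman kinetics at 30 °C in pH 8.0 Tris-HCl with DTNB. Enzyme plus inhibitor (3 concentrations and a water blank) was preincubated for 20 min, then ATChI was added at 0.9375, 0.625, 0.325 or 0.1875 mM. A415 was read every minute for 30 min, in triplicate. Mode, Ki and Ki' came from Lineweaver-Burk, Dixon and Cornish-Bowden plots.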

[10] = target: Cholinesterase (Equus caballus) (UniProt P81908); assay: Mixed type inhibition of equine serum BChE by Lineweaver-Burk plot analysis

Chain of Cholinesterase (Equus caballus) (P81908 whole entry): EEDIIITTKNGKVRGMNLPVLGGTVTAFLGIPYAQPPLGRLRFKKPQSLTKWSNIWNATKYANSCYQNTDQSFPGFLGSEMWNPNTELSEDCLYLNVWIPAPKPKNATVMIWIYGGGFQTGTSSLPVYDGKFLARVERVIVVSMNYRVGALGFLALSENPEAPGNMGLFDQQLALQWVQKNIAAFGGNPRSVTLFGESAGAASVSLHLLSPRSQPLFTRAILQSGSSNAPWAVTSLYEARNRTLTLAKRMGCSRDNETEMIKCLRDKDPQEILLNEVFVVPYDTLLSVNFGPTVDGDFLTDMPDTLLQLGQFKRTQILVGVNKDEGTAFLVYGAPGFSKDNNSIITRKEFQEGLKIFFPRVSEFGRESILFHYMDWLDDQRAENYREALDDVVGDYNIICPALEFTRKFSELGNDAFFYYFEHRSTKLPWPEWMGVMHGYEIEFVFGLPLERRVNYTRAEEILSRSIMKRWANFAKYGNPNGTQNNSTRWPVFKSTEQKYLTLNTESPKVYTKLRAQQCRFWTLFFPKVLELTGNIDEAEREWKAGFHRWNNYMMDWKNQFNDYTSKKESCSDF
Chain of Cholinesterase (P81908 whole entry): as above
Chain of Acetylcholinesterase (O42275 whole entry): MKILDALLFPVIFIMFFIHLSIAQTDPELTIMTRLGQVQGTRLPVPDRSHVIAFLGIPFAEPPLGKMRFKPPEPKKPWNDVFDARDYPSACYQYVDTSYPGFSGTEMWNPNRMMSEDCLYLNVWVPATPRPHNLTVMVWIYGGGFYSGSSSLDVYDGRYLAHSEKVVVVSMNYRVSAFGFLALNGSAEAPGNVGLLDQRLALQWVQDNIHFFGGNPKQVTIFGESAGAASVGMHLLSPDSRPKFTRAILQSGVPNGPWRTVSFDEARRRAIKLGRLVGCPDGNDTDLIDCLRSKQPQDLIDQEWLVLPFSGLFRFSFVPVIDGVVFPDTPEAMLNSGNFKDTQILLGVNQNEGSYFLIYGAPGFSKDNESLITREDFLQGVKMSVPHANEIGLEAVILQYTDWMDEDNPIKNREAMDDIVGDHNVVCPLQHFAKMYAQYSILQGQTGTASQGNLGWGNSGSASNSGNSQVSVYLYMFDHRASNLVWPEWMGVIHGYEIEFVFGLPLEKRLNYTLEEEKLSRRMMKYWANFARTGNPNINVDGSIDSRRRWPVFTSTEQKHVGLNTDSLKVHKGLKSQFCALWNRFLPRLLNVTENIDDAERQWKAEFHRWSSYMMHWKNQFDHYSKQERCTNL
Chain of Acetylcholinesterase (Electrophorus electricus) (O42275 24-633 limits assumed): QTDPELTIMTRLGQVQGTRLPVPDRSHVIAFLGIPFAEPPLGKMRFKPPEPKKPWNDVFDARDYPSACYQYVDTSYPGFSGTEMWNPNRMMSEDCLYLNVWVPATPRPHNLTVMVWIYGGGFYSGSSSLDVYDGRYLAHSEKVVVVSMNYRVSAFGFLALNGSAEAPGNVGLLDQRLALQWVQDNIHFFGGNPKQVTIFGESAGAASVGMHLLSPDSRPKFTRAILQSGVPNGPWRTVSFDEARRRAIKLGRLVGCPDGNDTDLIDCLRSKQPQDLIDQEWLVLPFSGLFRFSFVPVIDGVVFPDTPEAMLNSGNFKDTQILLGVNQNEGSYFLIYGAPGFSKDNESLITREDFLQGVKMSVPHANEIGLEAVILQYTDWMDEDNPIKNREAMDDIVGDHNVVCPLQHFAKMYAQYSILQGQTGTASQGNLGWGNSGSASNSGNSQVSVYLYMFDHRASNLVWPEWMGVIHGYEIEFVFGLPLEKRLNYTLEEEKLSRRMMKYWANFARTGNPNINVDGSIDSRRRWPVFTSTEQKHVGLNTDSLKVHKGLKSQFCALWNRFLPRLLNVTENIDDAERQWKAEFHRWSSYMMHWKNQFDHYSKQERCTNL
Chain of Carbonic anhydrase 2 (Bos taurus) (P00921 2-260 limits assumed): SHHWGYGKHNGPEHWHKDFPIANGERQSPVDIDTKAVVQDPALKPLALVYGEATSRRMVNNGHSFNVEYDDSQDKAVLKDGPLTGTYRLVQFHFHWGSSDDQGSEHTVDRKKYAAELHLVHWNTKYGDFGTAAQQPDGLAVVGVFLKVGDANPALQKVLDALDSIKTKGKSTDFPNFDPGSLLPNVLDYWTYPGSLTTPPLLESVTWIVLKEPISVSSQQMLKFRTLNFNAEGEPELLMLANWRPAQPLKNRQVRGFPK

| Compound | inhibition (Candida antarctica [1]) [%] | Ki (Cholinesterase) [µM] | IC50 (Acetylcholinesterase) [µM] | Ki (Acetylcholinesterase) [µM] | inhibition [2] [%] | inhibition [3] [%] | inhibition [4] [%] | inhibition [5] [%] | inhibition [6] [%] | inhibition [7] [%] | inhibition (Candida antarctica [8]) [%] | Kiuc [9] [µM] | IC50 (Cholinesterase) [µM] | Kiuc [10] [µM] |
| --- | --- | --- | --- | --- | --- | --- | --- | --- | --- | --- | --- | --- | --- | --- |
| CC1(C)CC[C@]2(C(=O)OCCCCCl)CC[C@]3(C)C(=CC[C@@H]4[C@@]5(C)C[C@@H](O)[C@H](O)C(C)(C)[C@@H]5CC[C@]43C)[C@@H]2C1 | 0 | > 10 | 10.5 | 1.68 | 79 | 0 | 0 |  |  |  |  |  |  |  |
| CC1(C)CC[C@]2(C(=O)OCCCI)CC[C@]3(C)C(=CC[C@@H]4[C@@]5(C)C[C@@H](O)[C@H](O)C(C)(C)[C@@H]5CC[C@]43C)[C@@H]2C1 |  | > 20 | 10.3 | 6.01 |  |  |  | 0 | 6 | 51 | 0 | 13.4 |  |  |
| CC1(C)CC[C@]2(C(=O)O)CC[C@]3(C)C(=CC[C@@H]4[C@@]5(C)C[C@H](O)[C@H](O)C(C)(C)[C@@H]5CC[C@]43C)[C@@H]2C1 [AUGUSTIC ACID] |  | 35.6 |  | > 30 |  |  |  |  |  |  |  |  | 16.6 | 10.6 |
